Assays:
Details in all cases: in vivo; call rule not given here
Rattus norvegicus [1] = experiment: Cmax in male Sprague-Dawley rat at 10 mg/kg, iv administered as bolus dose by liquid scintillation counting analysis; format: ADME, organism-based; set-up: dose 10 mg/kg, route intravenous
Summary of the method: (§1)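 Single dose of [³⁵S]-labelled prodrug to rats, i.v. tail-vein bolus in 25% PEG 400/75% saline or oral gavage in 0.05 M citric acid buffer pH 2.5, 5 ml/kg. Retro-orbital blood into EDTA at 1, 4 or 24 h; plasma by centrifugation. Radioactivity by liquid scintillation counting as µg-Eq/ml. Noncompartmental sparse-sampling analysis gives Cmax and AUC; nine rats per sex.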

Brain [2] = experiment: Drug uptake in Sprague-Dawley rat brain at 10 mg/kg, po administered as single dose measured at 1 to 24 hrs post-dose by liquid scintillation counting analysis; format: ADME, organism-based; set-up: dose 10 mg/kg, route oral
Summary of the method: (§2)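 Single i.v. tail-vein bolus or oral gavage of [³⁵S]-prodrug to rats, 5 ml/kg. Euthanised by i.p. pentobarbital overdose at 1, 4 or 24 h. Retro-orbital blood collected; liver, lung, kidney, heart, brain and spleen frozen. Tissues homogenised, solubilised and counted by liquid scintillation. Radioactivity given as µg-Eq/g and % of dose.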

[3] = Drug excretion in male Sprague-Dawley rat feces at 10 mg/kg, iv administered as bolus dose measured at 4 to 24 hrs post-dose by liquid scintillation counting analysis; format: ADME, organism-based; set-up: dose 10 mg/kg, route intravenous
Summary of the method: (§3)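 Single [³⁵S]-prodrug dose to rats, i.v. tail-vein bolus (PEG 400/saline vehicle) or oral gavage (citric acid buffer pH 2.5), 5 ml/kg. Urine and feces collected ~1, 4 and 24 h postdose. Radioactivity counted by liquid scintillation and expressed as % of administered dose. Mean and S.D. from nine rats per sex.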

Plasma = experiment: Drug uptake in Sprague-Dawley rat plasma at 10 mg/kg, po administered as single dose measured at 4 hrs post-dose by liquid scintillation counting analysis; format: ADME, organism-based; set-up: dose 10 mg/kg, route oral
Summary of the method: (§4)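 [35S]-labelled prodrug given once to rats, iv bolus via tail vein (25% PEG 400/75% saline) or oral gavage (0.05 M citric acid buffer, pH 2.5), 5 ml/kg. Rats euthanised at 1, 4 or 24 h. Liver, lung, kidney, heart, brain, spleen, tail and retro-orbital plasma were collected. Samples were homogenised and solubilised, and radioactivity was counted by liquid scintillation. Values are µg-equivalent/ml or g and % of dose.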

[4] = Drug excretion in male Sprague-Dawley rat feces at 10 mg/kg, po administered as single dose measured at 4 to 24 hrs post-dose by liquid scintillation counting analysis; format: ADME, organism-based; set-up: dose 10 mg/kg, route oral; summary of the method: as §3
Spleen = experiment: Drug uptake in Sprague-Dawley rat spleen at 10 mg/kg, po administered as single dose measured at 1 to 24 hrs post-dose by liquid scintillation counting analysis; format: ADME, organism-based; set-up: dose 10 mg/kg, route oral; summary of the method: as §4
[5] = Drug excretion in female Sprague-Dawley rat urine at 10 mg/kg, po administered as single dose measured at 1 to 4 hrs post-dose by liquid scintillation counting analysis; format: ADME, organism-based; set-up: dose 10 mg/kg, route oral; summary of the method: as §3
Rattus norvegicus [6] = experiment: AUC in female Sprague-Dawley rat at 10 mg/kg, iv administered as bolus dose by liquid scintillation counting analysis; format: ADME, organism-based, Plasma; set-up: dose 10 mg/kg, route intravenous; summary of the method: as §1
[7] = Drug excretion in male Sprague-Dawley rat feces at 10 mg/kg, po administered as single dose measured at 1 to 4 hrs post-dose by liquid scintillation counting analysis; format: ADME, organism-based; set-up: dose 10 mg/kg, route oral; summary of the method: as §3
[8] = Drug excretion in male Sprague-Dawley rat urine at 10 mg/kg, po administered as single dose measured at 4 to 24 hrs post-dose by liquid scintillation counting analysis; format: ADME, organism-based; set-up: dose 10 mg/kg, route oral; summary of the method: as §3
Rattus norvegicus [9] = experiment: Tmax in female Sprague-Dawley rat at 10 mg/kg, po administered as single dose by liquid scintillation counting analysis; format: ADME, organism-based; set-up: dose 10 mg/kg, route oral
Summary of the method: (§5)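 Radioactivity in plasma from rats given a single [35S]-labelled dose, iv (tail vein, 25% PEG 400/75% saline) or oral gavage (0.05 M citric acid, pH 2.5), sampled at 1, 4 and 24 h, measured by liquid scintillation as µg-Eq/ml. Elimination t1/2 and Tmax were derived by noncompartmental analysis with sparse sampling, from nine male and nine female rats.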

[10] = Drug excretion in female Sprague-Dawley rat urine at 10 mg/kg, iv administered as bolus dose measured at 0 to 1 hr post-dose by liquid scintillation counting analysis; format: ADME, organism-based; set-up: dose 10 mg/kg, route intravenous; summary of the method: as §3
[11] = Drug excretion in male Sprague-Dawley rat urine at 10 mg/kg, iv administered as bolus dose measured at 1 to 4 hrs post-dose by liquid scintillation counting analysis; format: ADME, organism-based; set-up: dose 10 mg/kg, route intravenous; summary of the method: as §3
Lung [12] = experiment: Drug uptake in Sprague-Dawley rat lung at 10 mg/kg, iv administered as bolus dose measured at 1 to 24 hrs post-dose by liquid scintillation counting analysis; format: ADME, organism-based; set-up: dose 10 mg/kg, route intravenous; summary of the method: as §4
Kidney = experiment: Drug uptake in Sprague-Dawley rat kidney at 10 mg/kg, po administered as single dose measured at 4 hrs post-dose by liquid scintillation counting analysis; format: ADME, organism-based; set-up: dose 10 mg/kg, route oral; summary of the method: as §4
[13] = Drug excretion in female Sprague-Dawley rat urine at 10 mg/kg, po administered as single dose measured at 0 to 1 hr post-dose by liquid scintillation counting analysis; format: ADME, organism-based; set-up: dose 10 mg/kg, route oral; summary of the method: as §3
Lung [14] = experiment: Drug uptake in Sprague-Dawley rat lung at 10 mg/kg, po administered as single dose measured at 4 hrs post-dose by liquid scintillation counting analysis; format: ADME, organism-based; set-up: dose 10 mg/kg, route oral; summary of the method: as §4
[15] = Drug excretion in female Sprague-Dawley rat feces at 10 mg/kg, iv administered as bolus dose measured at 4 to 24 hrs post-dose by liquid scintillation counting analysis; format: ADME, organism-based; set-up: dose 10 mg/kg, route intravenous; summary of the method: as §3
[16] = Drug excretion in male Sprague-Dawley rat urine at 10 mg/kg, po administered as single dose measured at 1 to 4 hrs post-dose by liquid scintillation counting analysis; format: ADME, organism-based; set-up: dose 10 mg/kg, route oral; summary of the method: as §3
Blood = experiment: Drug uptake in Sprague-Dawley rat blood at 10 mg/kg, po administered as single dose measured at 4 hrs post-dose by liquid scintillation counting analysis; format: ADME, organism-based; set-up: dose 10 mg/kg, route oral; summary of the method: as §2
Brain [17] = experiment: Drug uptake in Sprague-Dawley rat brain at 10 mg/kg, iv administered as bolus dose measured at 1 to 24 hrs post-dose by liquid scintillation counting analysis; format: ADME, organism-based; set-up: dose 10 mg/kg, route intravenous; summary of the method: as §2
[18] = Drug excretion in female Sprague-Dawley rat feces at 10 mg/kg, po administered as single dose measured at 0 to 1 hr post-dose by liquid scintillation counting analysis; format: ADME, organism-based; set-up: dose 10 mg/kg, route oral; summary of the method: as §3
Rattus norvegicus [19] = experiment: Cmax in female Sprague-Dawley rat at 10 mg/kg, po administered as single dose by liquid scintillation counting analysis; format: ADME, organism-based; set-up: dose 10 mg/kg, route oral; summary of the method: as §1
Rattus norvegicus [20] = experiment: Terminal half life in female Sprague-Dawley rat at 10 mg/kg, iv administered as bolus dose by liquid scintillation counting analysis; format: ADME, organism-based; set-up: dose 10 mg/kg, route intravenous; summary of the method: as §5
Heart = experiment: Drug uptake in Sprague-Dawley rat heart at 10 mg/kg, iv administered as bolus dose measured at 1 to 24 hrs post-dose by liquid scintillation counting analysis; format: ADME, organism-based; set-up: dose 10 mg/kg, route intravenous; summary of the method: as §2
[21] = Drug excretion in male Sprague-Dawley rat urine at 10 mg/kg, iv administered as bolus dose measured at 0 to 1 hr post-dose by liquid scintillation counting analysis; format: ADME, organism-based; set-up: dose 10 mg/kg, route intravenous; summary of the method: as §3
[22] = Drug excretion in female Sprague-Dawley rat feces at 10 mg/kg, po administered as single dose measured at 0 to 24 hrs post-dose by liquid scintillation counting analysis; format: ADME, organism-based; set-up: dose 10 mg/kg, route oral; summary of the method: as §3
[23] = Drug excretion in male Sprague-Dawley rat urine at 10 mg/kg, po administered as single dose measured at 0 to 24 hrs post-dose by liquid scintillation counting analysis; format: ADME, organism-based; set-up: dose 10 mg/kg, route oral; summary of the method: as §3
[24] = Drug excretion in male Sprague-Dawley rat urine at 10 mg/kg, iv administered as bolus dose measured at 0 to 24 hrs post-dose by liquid scintillation counting analysis; format: ADME, organism-based; set-up: dose 10 mg/kg, route intravenous; summary of the method: as §3

With CO[C@@H]1[C@H](OP(=O)(OC[C@H]2O[C@@H](n3cnc4c(N)ncnc43)C[C@@H]2O)[35S]COC(=O)OC(C)C)[C@@H](CO)O[C@H]1n1ccc(=O)[nH]c1=O (some centres undefined) the Cmax (Rattus norvegicus [1]) was 6.51 ugequiv/ml, the Drug uptake (Brain [2]) was “<= 0.5%” and the Drug excretion [3] was 16.9%. For the same compound, the Drug uptake (Plasma) was “Active”, the Drug excretion [4] was 35.71% and the Drug uptake (Spleen) was “<= 0.5%”. It also gave a Drug excretion [5] of 2.04%, an AUC (Rattus norvegicus [6]) of 35.21 ugequiv.h/ml and a Drug excretion [7] of 0.01%. For the same compound, the Drug excretion [8] was 33.73%, the Tmax (Rattus norvegicus [9]) was 4 h and the Drug excretion [10] was 15.81%. The Drug excretion [11] was 11.33%, the Drug uptake (Lung [12]) was “Active” and the Drug uptake (Kidney) was “Active”. The Drug excretion [13] was 0.16%, the Drug uptake (Lung [14]) was “Active” and the Drug excretion [15] was 9.44%. For the same compound, the Drug excretion [16] was 0.86%, the Drug uptake (Blood) was “Active” and the Drug uptake (Brain [17]) was “<= 0.5%”. The Drug excretion [18] was 0.02%, the Cmax (Rattus norvegicus [19]) was 2.5 ugequiv/ml and the “beta t1/2” value (Rattus norvegicus [20]) was 9 h. The Drug uptake (Heart) was “<= 0.5%”, the Drug excretion [21] was 22.83% and the Drug excretion [22] was 2.72%. It also gave a Drug excretion [23] of 34.59% and a Drug excretion [24] of 56.15%.
